Source: PubChem BioAssay (several laboratories)
Vif inh: HIV Vif self-association inhibitors, primary screen, imaging, HEK293T, single point | HEK293T cells, Vif self-association by quenched fluorescence, 24 h | inhibition, % at 7.49 µM | hit rate 0.35% among 340,000 | AID 602346, 2012; in the data active = inhibition above about 50%, passing the limit was not always enough
MT1-MMP act inh: blockers of MT1-MMP proenzyme processing, primary screen, HT1080 RFP-PRO-GFP cells, GFP/RFP fluorescence; GFP/RFP ratio change, % at 20 µM; GFP/RFP ratio fluorescence, overnight; percent of plate control window, DMSO zero; hit rate 0.061% among 360,000;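 active = GFP/RFP ratio change of at least 30% with cell ATP level not reduced by more than half and red fluorescence within 50% of control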
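Material: RFP-PRO-GFP reporter HT1080 cells. Dosing: single-point 20 µM compound, 1% DMSO. Controls: DMSO and RFP-L50D-GFP cell wells. Timing: cells overnight before dosing, compound overnight, 37 °C, 5% CO2. Measure: GFP/RFP fluorescence ratio.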
NR2E3 ag-1: inhibitors of NR2E3-RetCOR corepressor binding, primary screen, NR2E3 agonist project, biochemical, TR-FRET, GST-NR2E3, biotin-RetCOR. 1536-well. inhibition of corepressor binding, % at 4.78 µM. hit rate 0.12% among 320,000. AID 2300, 2010;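 active = percent inhibition above the cutoff of mean plus 3 SD of all tested compounds, set per screening campaign, cut at about 20% in these data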
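Format: 1536-well format; test system: GST-NR2E3 and biotin-RetCOR proteins; read-out basis: percent inhibition of TR-FRET ratio; timing: 5 h incubation at 4 °C; detection: time-resolved FRET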
NR2E3 ag-2: NR2E3 agonists in two-hybrid cells, primary screen, cell-based, luminescence, CHO-S, Gal4-NCOR/VP16-NR2E3. Photoreceptor-specific nuclear receptor (Homo sapiens), Q9Y5X4. luciferase. inhibition of corepressor binding, % at 3.98 µM. hit rate 0.35% among 360,000;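 active = inhibition above the mean of all tested compounds plus 3 SD, cut at about 70% in these data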;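 also: higher means lower luciferase signal from less NR2E3 corepressor binding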
DAGLB inhibitor: DAGLB lipase inhibitors, primary screen, biochemical, fluorescence, HTS | HEK293T DAGLB membrane lysate, EnzChek fluorogenic substrate | inhibition, % at 5.17 µM | hit rate 0.059% among 340,000 | Diacylglycerol lipase-beta (Homo sapiens), Q8NCG7; in the data active = inhibition above about 34%
Target sequence (Q8NCG7 whole entry, looked up): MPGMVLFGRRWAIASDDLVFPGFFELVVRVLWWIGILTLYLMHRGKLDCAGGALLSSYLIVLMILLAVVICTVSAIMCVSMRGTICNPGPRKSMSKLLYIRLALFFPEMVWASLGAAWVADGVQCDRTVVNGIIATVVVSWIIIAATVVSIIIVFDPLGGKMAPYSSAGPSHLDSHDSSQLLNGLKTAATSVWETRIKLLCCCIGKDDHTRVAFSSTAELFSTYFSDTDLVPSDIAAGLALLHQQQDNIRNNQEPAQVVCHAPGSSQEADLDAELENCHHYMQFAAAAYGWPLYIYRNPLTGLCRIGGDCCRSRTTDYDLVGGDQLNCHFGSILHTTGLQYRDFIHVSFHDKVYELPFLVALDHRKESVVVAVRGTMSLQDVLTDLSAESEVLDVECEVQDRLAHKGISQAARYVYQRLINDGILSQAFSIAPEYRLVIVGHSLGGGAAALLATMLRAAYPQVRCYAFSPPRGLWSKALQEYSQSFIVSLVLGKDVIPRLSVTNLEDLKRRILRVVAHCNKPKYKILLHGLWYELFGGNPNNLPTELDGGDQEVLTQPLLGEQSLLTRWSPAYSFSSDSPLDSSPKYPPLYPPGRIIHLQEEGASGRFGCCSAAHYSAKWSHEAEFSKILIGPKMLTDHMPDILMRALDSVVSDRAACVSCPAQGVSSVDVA
core dimer inh: inhibitors of HCV core protein dimerization, primary screen, biochemical, TR-FRET, high-throughput; inhibition, % at 5 µM; hit rate 0.33% among 300,000; AID 1899, 2009; TR-FRET GST/Flag-core106 dimerization, 1536-well;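 active = inhibition above the mean of all tested compounds plus 3 SD, set per screening campaign, cut at about 45% in these data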
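Material: Tagged HCV core106 pair (GST and Flag) | Amount: GST-core106 13.5 nM, Flag-core106 17 nM | Medium: KF-containing HEPES buffer, pH 7.45, DTT, CHAPS, BSA | Reagent: Eu donor and XL665 acceptor anti-tag antibodies | Schedule: 4 h at 22.5 °C | Technique: Time-resolved FRET, ex 340 nm, em 617 and 671 nm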
NR2E3 ag conf: NR2E3 agonist confirmation in cells, cell-based, luminescence, CHO-S two-hybrid | hit rate 51% among 2,300 | AID 624378, 2012 | shares compounds with NR2E3 ag-2 | inhibition, % at 3.98 µM | CHO-S mammalian two-hybrid NR2E3-NCOR, luciferase luminescence;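 active = average inhibition above a cutoff equal to the mean inhibition of all tested compounds plus one SD, cut at about 70% in these data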
VP16 counter: GAL4-VP16 reporter modulators, confirmation, counter-screen for NR2E3 agonist project, cell-based, luminescence, CHO-S, high throughput; inhibition, % at 3.98 µM; CHO-S GAL4-VP16 luciferase reporter; hit rate 29% among 2,300; shares compounds with NR2E3 ag-2;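 active = mean inhibition above a cutoff equal to the average over all tested compounds plus one standard deviation, cut at about 70% in these data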;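 also: luciferase from a UAS reporter driven by GAL4-VP16 transactivation; higher means less reporter light so more repression of VP16 activity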
A number is an active result; 0 = inactive; - = no result given. Hits are enriched below; roughly 1.1% of the tested compounds scored in any of these assays.

SMILES	Vif inh	MT1-MMP act inh	NR2E3 ag-1	NR2E3 ag-2	DAGLB inhibitor	core dimer inh	NR2E3 ag conf	VP16 counter
CCOc1ccc(-c2nc(CSCC(=O)NCCCN3CCCC3=O)c(C)o2)cc1	0	0	0	0	0	0	0	0
CN(C)C(CNC(=O)c1ccc2c(=O)n(-c3ccccc3F)c(=S)[nH]c2c1)Cc1ccccc1 (stereo unspecified)	0	0	0	0	0	0	-	-
CC(C)CCN1CCN(CCCn2cccn2)CC1CCO (stereo unspecified)	0	0	0	0	0	0	-	-
Cc1nc2c(-c3ccc(Cl)cc3)c(C)[nH]n2c(=O)c1Cc1ccccc1	0	0	0	87.8	0	0	99.5	0
CC1C(=O)N(Cc2cn(CCC3OCCCO3)nn2)CCS(=O)(=O)N1Cc1ccc(-c2ccc(Cl)c(Cl)c2)cc1 (stereo unspecified)	0	0	-	0	0	-	93.2	77.3
Cc1ccc(-c2nc3ccc(Cl)cn3c2Cc2cccc(Cl)c2)cc1	-	0	-	0	-	-	-	-
COCCCC1CCN(C(=O)c2cc(COc3ccc(C)nc3)on2)CC1	0	0	0	0	0	0	0	0
Cc1cc(Cl)ccc1OCc1cn2cccnc2n1	0	0	0	0	0	0	-	-
CCc1ccc(C)c(OC(=O)c2cncc(Br)c2)c1	0	0	0	0	0	0	-	-
CCN1/C(=C/C=C/c2oc3ccc(-c4ccccc4)cc3[n+]2CC)Oc2ccc(-c3ccccc3)cc21	146.7	0	0	80.1	0	0	100.1	92.5
COc1ccc(NS(=O)(=O)c2ccc3oc4ccccc4c3c2)cn1	0	0	0	88.4	0	0	75.6	0
COc1cccc(C(C(=O)NCc2ccccc2)N(C(=O)c2csnn2)C2CC2)c1 (stereo unspecified)	0	0	0	0	0	0	-	-
CCOC(=O)C(=O)NNc1ccc(F)cc1	0	0	0	0	-	0	0	0
COc1ccc(NS(=O)(=O)c2ccc(Br)cc2)cn1	0	0	0	0	0	0	-	-
O=C(O)c1cccc2[nH]c(C(F)(F)F)nc12	0	0	0	0	0	0	-	-
Cc1cc(C2=NNC(=NC3CC3)SC2)c(C)n1-c1ccccc1F	0	0	0	94.2	0	0	89.2	90.7
O=C(c1cc(COc2cccc(C(F)(F)F)c2)on1)N1CCC(Oc2cccnc2)CC1	0	0	0	77.6	0	0	92.3	74.8
COc1cc(C(=O)NCCOc2cc(C)ccc2C(C)C)cc(OC)c1OC	0	0	0	0	0	0	0	0
CC(C)Cn1c(N)c(C(=O)COC(=O)/C=C/c2ccccc2)c(=O)n(C)c1=O	0	0	0	73.9	0	0	0	0
CNc1ccccc1C(C)(C)c1cc(-c2cccc([N+](=O)[O-])c2)no1	0	0	0	0	0	0	-	-
CN(C(=O)C(C)(C)C)c1ccc(OCC(=O)N2CCc3ccccc3C2)cc1	0	0	0	75.9	0	0	0	0
Cn1c(=O)cc(Cl)[nH]c1=O	0	0	0	0	0	0	-	-
COCCN(C(=O)CSc1cc(C)c2ccccc2n1)c1c(N)n(CC(C)C)c(=O)[nH]c1=O	0	0	0	0	0	-	-	-
COC(=O)N/N=C/c1cc(Br)ccc1O	0	0	0	0	0	0	-	-
COCCC1CCCCN1C(=O)c1cc(COc2ccc(C)nc2)on1 (stereo unspecified)	0	0	0	0	0	0	-	-
SMILES	Vif inh	MT1-MMP act inh	NR2E3 ag-1	NR2E3 ag-2	DAGLB inhibitor	core dimer inh	NR2E3 ag conf	VP16 counter
CC1=C(C(=O)N(C(C)C)C(C)C)CC(CC(=O)NC(c2ccccc2)c2ccccc2)C(=O)N1Cc1ccc(F)cc1 (stereo unspecified)	-	0	-	0	-	-	-	-
O=C1c2cccc3c(N4CCCCC4)ccc(c23)C(=O)N1CCO	-	0	0	0	0	0	-	-
CN(Cc1ccc(OC(F)F)cc1)C(=O)c1cccc(S(=O)(=O)N2CCN(Cc3ccccc3)CC2)c1	0	0	-	91.3	0	-	92.4	76.2
CC(=O)c1cnc(-c2ccccn2)s1	0	0	0	0	0	0	-	-
Cc1nc2ccccc2cc1OCc1ccccc1	0	0	0	73.3	0	0	70.4	0
COc1ccc(CCNc2c(C)c(C)nc3ncnn23)cc1	-	0	0	93.5	0	0	93.7	75.4
CC(CCc1ccccc1)NC(=O)c1ccc(-n2cncn2)c([N+](=O)[O-])c1 (stereo unspecified)	0	0	0	0	0	0	-	-
COc1ccc(NC(=O)CCC(=O)N/N=C/c2ccncc2)cc1	0	0	0	0	0	0	-	-
Cc1ccc(-c2ccc(/C=C3\SC(N4CCOCC4)=NC3=O)o2)cc1	0	0	0	0	0	0	-	-
Cc1cccc(C(=O)OCC(=O)c2c(N)n(CC(C)C)c(=O)n(C)c2=O)c1[N+](=O)[O-]	0	0	0	0	0	0	0	0
CC(Sc1nc2ccccc2c(=O)n1C)C(=O)N(C)C1CCCCC1 (stereo unspecified)	0	0	0	94.9	0	0	91.5	75.6
CCc1nc(SCC(=O)Nc2nnc(CC(C)C)s2)n[nH]1	0	0	0	0	0	0	-	-
O=C(NCc1cccnc1)c1ccc(-c2ccc(F)c(F)c2)c2ccoc12	0	0	-	76.3	-	-	95.7	75.9
COc1ccc(OC)c(C2C3=C(COC3=O)Nc3cc4c(cc32)OCO4)c1 (stereo unspecified)	71.6	0	0	0	0	0	0	0
N#C/C(=N\Nc1ccc(Cl)cc1)C(N)=S	0	0	0	0	0	0	0	0
COc1ccc(OC)c(C(=O)C(=O)c2cc(OC)ccc2OC)c1	0	0	-	0	0	-	-	-
O=C(CSc1nc(=O)n2ccccc2n1)N1CCN(c2ccccc2)CC1	0	0	0	0	0	0	-	-
CCOc1ccccc1C1C(C#N)=C(N)SC(N)=C1C#N	0	0	0	0	0	0	-	-
Cc1cc(C)cc(C(=O)NC(CC(N)=O)c2ccc(N3CCN(C)CC3)c([N+](=O)[O-])c2)c1 (stereo unspecified)	0	0	0	0	0	0	-	-
Cc1ccc(C)c(S(=O)(=O)N2CCN(C(=O)c3ccc(OCc4c(C)noc4C)cc3)CC2)c1	0	0	0	0	0	0	-	-
